From ChEMBL document CHEMBL3603779, “Identification and Optimization of Benzimidazole Sulfonamides as Orally Bioavailable Sphingosine 1-Phosphate Receptor 1 Antagonists with in Vivo Activity” (J Med Chem, 2015)
In brackets after ≈: the same amount, converted by molar mass. Activity calls are given as the source filed them. The rule behind the calls is not given here.

Tests used:
[1] = Lipophilicity, log D of the compound at pH 7.4; assay type: physicochemical; settings: buffer
[2] = molecular target: Sphingosine 1-phosphate receptor 1 (Homo sapiens, UniProt P21453); test: Antagonist activity against human S1P1 receptor expressed in human U2OS cells co-expressing GFP assessed as inhibition of S1P-induced receptor translocation; assay type: cell-based
Sphingosine 1-phosphate receptor 1, sequence (P21453 whole entry): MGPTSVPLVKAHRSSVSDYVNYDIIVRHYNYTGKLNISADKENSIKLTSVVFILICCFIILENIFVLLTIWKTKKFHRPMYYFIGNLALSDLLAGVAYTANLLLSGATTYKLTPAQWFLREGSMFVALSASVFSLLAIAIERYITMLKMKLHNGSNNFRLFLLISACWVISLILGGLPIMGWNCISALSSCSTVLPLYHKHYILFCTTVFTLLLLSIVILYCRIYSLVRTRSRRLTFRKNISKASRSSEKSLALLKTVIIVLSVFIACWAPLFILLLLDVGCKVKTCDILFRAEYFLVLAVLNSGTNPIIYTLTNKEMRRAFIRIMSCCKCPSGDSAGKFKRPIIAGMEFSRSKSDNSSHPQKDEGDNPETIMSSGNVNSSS
In short: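 Cellular S1P1 translocation (internalization) assay with antagonist; EC50 reported as mean of at least three separate determinations ± standard deviation.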

Cytochrome P450 2D6 = Cytochrome P450 2D6 (Homo sapiens, UniProt P10635); test: Inhibition of CYP2D6 in human liver microsomes incubated for 5 mins in presence of NADPH and specific substrates by LC/MS/MS method; assay type: ADME
Cytochrome P450 2D6, sequence (P10635 whole entry): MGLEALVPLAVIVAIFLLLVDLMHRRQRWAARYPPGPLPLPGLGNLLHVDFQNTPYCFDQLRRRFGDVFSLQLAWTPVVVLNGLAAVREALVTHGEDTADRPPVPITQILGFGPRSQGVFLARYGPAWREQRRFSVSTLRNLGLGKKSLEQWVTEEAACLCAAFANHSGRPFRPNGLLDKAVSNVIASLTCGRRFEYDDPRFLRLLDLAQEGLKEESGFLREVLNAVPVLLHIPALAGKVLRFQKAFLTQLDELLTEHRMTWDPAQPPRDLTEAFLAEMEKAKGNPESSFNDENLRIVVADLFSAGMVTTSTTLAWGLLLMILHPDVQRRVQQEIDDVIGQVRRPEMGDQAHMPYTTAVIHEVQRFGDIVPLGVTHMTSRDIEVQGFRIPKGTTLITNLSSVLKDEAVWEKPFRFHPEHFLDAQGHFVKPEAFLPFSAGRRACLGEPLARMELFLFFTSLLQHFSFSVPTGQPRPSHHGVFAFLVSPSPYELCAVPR

Cytochrome P450 2C19 = Cytochrome P450 2C19 (Homo sapiens, UniProt P33261); test: Inhibition of CYP2C19 in human liver microsomes incubated for 5 mins in presence of NADPH and specific substrates by LC/MS/MS method; assay type: ADME
Cytochrome P450 2C19, sequence (P33261 whole entry): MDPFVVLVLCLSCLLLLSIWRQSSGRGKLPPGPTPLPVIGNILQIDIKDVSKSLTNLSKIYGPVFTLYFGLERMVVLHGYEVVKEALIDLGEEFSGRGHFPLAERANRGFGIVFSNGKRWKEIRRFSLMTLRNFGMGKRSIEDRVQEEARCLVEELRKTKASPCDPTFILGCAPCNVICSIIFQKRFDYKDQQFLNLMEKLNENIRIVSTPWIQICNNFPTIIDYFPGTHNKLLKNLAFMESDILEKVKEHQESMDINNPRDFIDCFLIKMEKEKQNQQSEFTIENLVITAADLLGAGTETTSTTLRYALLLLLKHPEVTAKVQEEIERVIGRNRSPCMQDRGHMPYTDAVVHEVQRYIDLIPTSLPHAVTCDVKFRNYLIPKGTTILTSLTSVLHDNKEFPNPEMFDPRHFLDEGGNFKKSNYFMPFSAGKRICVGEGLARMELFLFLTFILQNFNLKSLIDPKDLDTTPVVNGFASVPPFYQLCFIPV

Cytochrome P450 3A4 [3] = molecular target: T1, Cytochrome P450 3A4 (Homo sapiens, UniProt P08684); test: Inhibition of CYP3A4 in human liver microsomes incubated for 5 mins in presence of NADPH and specific substrates by LC/MS/MS method; assay type: ADME
T1 sequence (P08684 whole entry): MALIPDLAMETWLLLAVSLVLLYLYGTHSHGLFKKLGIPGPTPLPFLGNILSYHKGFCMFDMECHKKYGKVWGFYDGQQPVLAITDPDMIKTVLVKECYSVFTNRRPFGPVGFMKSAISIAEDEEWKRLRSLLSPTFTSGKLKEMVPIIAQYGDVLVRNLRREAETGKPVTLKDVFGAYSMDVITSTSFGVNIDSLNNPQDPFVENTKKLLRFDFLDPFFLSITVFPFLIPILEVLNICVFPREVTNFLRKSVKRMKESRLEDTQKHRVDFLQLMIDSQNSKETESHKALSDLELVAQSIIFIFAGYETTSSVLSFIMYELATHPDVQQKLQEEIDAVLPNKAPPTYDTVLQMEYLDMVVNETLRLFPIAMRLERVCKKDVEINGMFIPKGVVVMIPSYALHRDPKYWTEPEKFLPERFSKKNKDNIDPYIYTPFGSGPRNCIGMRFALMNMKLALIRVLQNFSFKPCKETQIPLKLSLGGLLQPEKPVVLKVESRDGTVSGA

Cytochrome P450 3A5 [4] = molecular target: T2, Cytochrome P450 3A5 (Homo sapiens, UniProt P20815); test: Inhibition of CYP3A5 in human liver microsomes incubated for 5 mins in presence of NADPH and specific substrates by LC/MS/MS method; assay type: ADME
T2 sequence (P20815 whole entry): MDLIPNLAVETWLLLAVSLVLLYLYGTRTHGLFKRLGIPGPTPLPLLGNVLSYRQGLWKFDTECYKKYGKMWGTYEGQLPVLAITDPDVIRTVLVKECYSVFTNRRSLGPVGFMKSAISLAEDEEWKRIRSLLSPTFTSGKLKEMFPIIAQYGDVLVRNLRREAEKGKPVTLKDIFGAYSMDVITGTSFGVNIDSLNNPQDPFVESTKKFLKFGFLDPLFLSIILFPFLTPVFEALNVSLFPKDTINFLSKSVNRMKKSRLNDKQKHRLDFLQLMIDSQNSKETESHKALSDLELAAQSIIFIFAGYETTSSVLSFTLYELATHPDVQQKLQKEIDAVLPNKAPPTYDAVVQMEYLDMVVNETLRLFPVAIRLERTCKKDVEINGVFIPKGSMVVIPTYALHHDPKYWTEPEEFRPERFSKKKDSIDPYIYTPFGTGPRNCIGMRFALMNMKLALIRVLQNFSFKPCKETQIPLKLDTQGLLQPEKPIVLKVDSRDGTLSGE

[5] = molecular target: T3, Nuclear receptor subfamily 1 group I member 2 (Homo sapiens, UniProt O75469); test: Activation of human PXR expressed in human HepG2 cells co-expressing CYP3A4 assessed as CYP3A4 activation at 10 uM by luciferase reporter gene assay relative to rifampicin; assay type: ADME, cell-based; settings: hepg2, 10 µM
T3 sequence (O75469 whole entry): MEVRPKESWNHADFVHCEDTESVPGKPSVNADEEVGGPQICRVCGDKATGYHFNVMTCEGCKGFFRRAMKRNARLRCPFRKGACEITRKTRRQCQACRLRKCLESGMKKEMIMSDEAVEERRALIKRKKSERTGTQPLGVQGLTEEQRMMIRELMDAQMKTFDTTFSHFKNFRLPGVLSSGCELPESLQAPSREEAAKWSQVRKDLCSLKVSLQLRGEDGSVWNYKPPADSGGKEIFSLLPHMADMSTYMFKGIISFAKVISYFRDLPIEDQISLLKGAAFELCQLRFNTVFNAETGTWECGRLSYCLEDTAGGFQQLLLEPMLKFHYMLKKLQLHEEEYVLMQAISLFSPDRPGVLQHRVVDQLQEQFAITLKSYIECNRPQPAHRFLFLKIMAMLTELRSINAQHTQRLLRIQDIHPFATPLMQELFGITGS
In short: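 Single-concentration PXR reporter gene screen, compound at 10 μM; activation expressed as a percentage of the response to rifampicin, also at 10 μM.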

Cytochrome P450 3A4 [6] = molecular target: T1, Cytochrome P450 3A4; test: Induction of CYP3A4 activation in human hepatocytes at 10 uM incubated for 48 hrs using testosterone substrate relative to rifampicin; assay type: ADME, cell-based, Hepatocyte
In short: (§1)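 Human hepatocyte CYP3A induction, testosterone probe with 6-β-hydroxytestosterone as marker; activity expressed as % of the rifampicin response; hepatocytes from two donors tested.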

Cytochrome P450 3A5 [7] = molecular target: T2, Cytochrome P450 3A5; test: Induction of CYP3A5 activation in human hepatocytes at 10 uM incubated for 48 hrs using testosterone substrate relative to rifampicin; assay type: ADME, cell-based, Hepatocyte; in short: as §1
Mus musculus = test: Inhibition of FGF-S1P-stimulated angiogenesis in 129s1/SvImJ mouse assessed as reduction in hemoglobin level at 10 mg/kg, po administered once-daily for 4 days by spectrophotometry based matrigel plug angiogenesis assay; assay type: functional, organism-based
In short: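 Matrigel (0.5 mL) with 2 µg/mL β-FGF and 1 µM S1P injected subcutaneously in the ventral region of female 129s1/SvImJ mice. Oral dosing at 10 mg/kg once daily on days 5-8 post-implant (5 per cohort); vehicle 0.5% HPMC, 0.1% Tween 80. Controls also include Matrigel without factors. Hemoglobin per gram of plug gel quantified.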

[8] = Aqueous equilibrium solubility in pH 7.4 phosphate buffer incubated for 24 hrs by HPLC-UV and MS method; assay type: physicochemical
[9] = Unbound fraction in mouse plasma at 10 uM by LCMS/MS detection based equilibrium dialysis method; assay type: ADME, cell-free
[10] = Unbound fraction in rat plasma at 10 uM by LCMS/MS detection based equilibrium dialysis method; assay type: ADME, cell-free
[11] = Unbound fraction in dog plasma at 10 uM by LCMS/MS detection based equilibrium dialysis method; assay type: ADME, cell-free, Canis lupus familiaris
[12] = Unbound fraction in human plasma at 10 uM by LCMS/MS detection based equilibrium dialysis method; assay type: ADME, cell-free
[13] = Intrinsic clearance in mouse hepatocytes assessed per 10^6 cells at 1 uM after 0.5 to 120 mins by LCMS/MS method; assay type: ADME, cell-based, Hepatocyte; settings: read-out: CLH
[14] = Intrinsic clearance in rat hepatocytes assessed per 10^6 cells at 1 uM after 0.5 to 120 mins by LCMS/MS method; assay type: ADME, cell-based, Hepatocyte; settings: read-out: CLH
[15] = Intrinsic clearance in dog hepatocytes assessed per 10^6 cells at 1 uM after 0.5 to 120 mins by LCMS/MS method; assay type: ADME, cell-based, Canis lupus familiaris, Hepatocyte; settings: read-out: CLH
[16] = Intrinsic clearance in human hepatocytes assessed per 10^6 cells at 1 uM after 0.5 to 120 mins by LCMS/MS method; assay type: ADME, cell-based, Hepatocyte; settings: read-out: CLH
Cytochrome P450 1A2 = molecular target: T4, Cytochrome P450 1A2 (Homo sapiens, UniProt P05177); test: Inhibition of CYP1A2 in human liver microsomes incubated for 5 mins in presence of NADPH and specific substrates by LC/MS/MS method; assay type: ADME
T4 sequence (P05177 whole entry): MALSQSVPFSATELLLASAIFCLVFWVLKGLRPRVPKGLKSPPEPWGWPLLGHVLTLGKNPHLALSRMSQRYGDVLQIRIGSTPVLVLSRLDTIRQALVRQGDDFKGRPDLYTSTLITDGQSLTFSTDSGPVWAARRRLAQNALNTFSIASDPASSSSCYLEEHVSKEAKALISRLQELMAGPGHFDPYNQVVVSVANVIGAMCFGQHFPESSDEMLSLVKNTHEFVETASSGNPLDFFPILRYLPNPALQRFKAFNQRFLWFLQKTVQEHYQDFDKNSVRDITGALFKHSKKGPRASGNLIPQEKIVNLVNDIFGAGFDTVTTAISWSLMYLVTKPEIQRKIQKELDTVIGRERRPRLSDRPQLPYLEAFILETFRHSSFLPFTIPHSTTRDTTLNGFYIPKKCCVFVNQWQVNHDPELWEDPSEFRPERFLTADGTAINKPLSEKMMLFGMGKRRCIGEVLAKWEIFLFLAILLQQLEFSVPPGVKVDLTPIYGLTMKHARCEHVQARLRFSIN

Cytochrome P450 2C9 = Cytochrome P450 2C9 (Homo sapiens, UniProt P11712); test: Inhibition of CYP2C9 in human liver microsomes incubated for 5 mins in presence of NADPH and specific substrates by LC/MS/MS method; assay type: ADME
Cytochrome P450 2C9, sequence (P11712 whole entry): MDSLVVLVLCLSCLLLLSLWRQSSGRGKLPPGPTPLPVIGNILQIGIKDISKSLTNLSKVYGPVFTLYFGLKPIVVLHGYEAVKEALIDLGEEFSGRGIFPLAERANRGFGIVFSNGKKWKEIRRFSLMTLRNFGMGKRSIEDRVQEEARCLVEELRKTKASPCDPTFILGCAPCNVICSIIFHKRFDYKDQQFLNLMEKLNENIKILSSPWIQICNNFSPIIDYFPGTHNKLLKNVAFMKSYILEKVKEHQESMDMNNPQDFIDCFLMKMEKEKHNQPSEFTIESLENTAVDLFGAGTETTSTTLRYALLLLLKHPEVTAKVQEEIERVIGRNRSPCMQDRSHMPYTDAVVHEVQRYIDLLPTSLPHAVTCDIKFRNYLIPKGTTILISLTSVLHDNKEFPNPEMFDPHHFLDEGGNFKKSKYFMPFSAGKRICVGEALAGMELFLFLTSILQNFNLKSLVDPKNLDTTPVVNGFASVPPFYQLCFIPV

[17] = Cmax in Han Wistar rat at 10 mg/kg, po by LCMS/MS method; assay type: ADME, organism-based; parameters: dose 10 mg/kg, route oral; settings: in vivo
[18] = Oral bioavailability in Han Wistar rat at 10 mg/kg by LCMS/MS method; assay type: ADME, organism-based; settings: in vivo
[19] = Clearance in beagle dog at 2.5 mg/kg, iv by LCMS/MS method; assay type: ADME, organism-based, Canis lupus familiaris; settings: in vivo
[20] = Half life in Han Wistar rat at 4 mg/kg, iv by LCMS/MS method; assay type: ADME, organism-based; settings: in vivo

| logD [1] | EC50 [2] | IC50 (Cytochrome P450 2D6) | IC50 (Cytochrome P450 2C19) | IC50 (Cytochrome P450 3A4 [3]) | IC50 (Cytochrome P450 3A5 [4]) | Activity [5] | Activity (Cytochrome P450 3A4 [6]) | Activity (Cytochrome P450 3A5 [7]) | solubility thermodynamic at 24 h [8] | fraction unbound at 10 µM [9] | fraction unbound at 10 µM [10] | fraction unbound at 10 µM [11] | fraction unbound at 10 µM [12] | hepatocyte CLint at 1 µM [13] | hepatocyte CLint at 1 µM [14] | hepatocyte CLint at 1 µM [15] | hepatocyte CLint at 1 µM [16] | IC50 (Cytochrome P450 1A2) | SMILES | inhibition (Mus musculus) | also measured |
| --- | --- | --- | --- | --- | --- | --- | --- | --- | --- | --- | --- | --- | --- | --- | --- | --- | --- | --- | --- | --- | --- |
| 1.3 | 0.007 µM | > 20 µM | > 20 µM | > 20 µM | > 20 µM | 15% | < 40% | < 40% | 765 µM (≈ 325 µg/mL) | 0.53 | 0.32 | 0.36 | 0.24 | 0.3 µL/min/1e6 cells | 2.1 µL/min/1e6 cells | 2.4 µL/min/1e6 cells | 1.2 µL/min/1e6 cells | > 20 µM | CCn1c([C@@H](C)NS(=O)(=O)c2ccc(C#N)nc2)nc2cnc(C(F)(F)F)cc21 | Active | IC50 (Cytochrome P450 2C9): > 20 µM; Cmax [17]: 13.3 µM; bioavailability [18]: 87%; clearance [19]: 2 mL/min/kg |
| 1.6 | 0.004 µM | > 20 µM | > 20 µM | > 20 µM | > 20 µM | 20% | < 40% | < 40% | > 1000 µM | 0.41 | 0.18 | 0.5 | 0.19 | 2.5 µL/min/1e6 cells | 3.9 µL/min/1e6 cells | 1.7 µL/min/1e6 cells | 0.2 µL/min/1e6 cells | > 20 µM | CCn1c([C@@H](C)NS(=O)(=O)c2ccc(C#N)nc2)nc2cnc(C3CC3)cc21 | Active | IC50 (Cytochrome P450 2C9): > 20 µM; Cmax [17]: 21.7 µM; bioavailability [18]: 93%; half-life [20]: 2.9 h |
